Results on six compounds are retold here after ChEMBL document CHEMBL1817613, “Antitumor actinopyranones produced by Streptomyces albus POR-04-15-053 isolated from a marine sediment” (J Nat Prod, 2011).

Where a name gives a salt, the structure may show the parent alone. Active and inactive are the calls of the source. No cut-off for these calls is given here.

Assay [1] has as its system MDA-MB-231. Briefly: Antitumor activity against human MDA-MB-231 cells after 72 hrs by SRB assay. Type of assay: functional. The following applies: MDA-MB-231, 72 h. The method, boiled down: (§1)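 Cells kept in RPMI with 10% fetal calf serum, 2 mM L-glutamine, penicillin/streptomycin, 37 °C, 5% CO2. Triplicate cultures exposed 72 h to 10 concentrations from 10 to 0.0026 μg/mL. Fixed in 1% glutaraldehyde, stained with 0.4% SRB for 30 min, dye extracted in 10 mM Trizma base, absorbance at 490 nm. Doxorubicin positive control. GI50, TGI and LC50 interpolated from nonlinear-regression dose-response curves (mean ± SD).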

Assay [2] has as its system HT-29. Briefly: Antitumor activity against human HT-29 cells after 72 hrs by SRB assay. Type of assay: functional. The following applies: HT-29, 72 h. The method, boiled down: as §1
On the technique in general: In SRB staining, fixed cells bind dye roughly in proportion to their protein.

For assay [3], the system named is A549. Briefly: Antitumor activity against human A549 cells after 72 hrs by SRB assay. The assay is classed as functional. Particulars: A549, 72 h; for CC50: read-out: LC50 (the source's name). The method, boiled down: as §1
Assay [4] has as its target T1, Epidermal growth factor receptor (Homo sapiens, UniProt P00533). Briefly: Inhibition of EGFR-induced AP1 activation in human HeLa cells preincubated for 1 hr prior to EGF stimulation by luciferase reporter gene assay. Type of assay: cell-based. In general terms: In a reporter assay the amount or activity of a reporter protein is the signal.
Assay [5] has as its target T1, Epidermal growth factor receptor. Briefly: Inhibition of EGFR autophosphorylation in human HeLa cells preincubated for 30 mins prior to EGF stimulation by Western blotting. Type of assay: cell-based. The method, boiled down:
(§2)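 Cells preincubated 30 min with vehicle, AG1478 or compound, then treated with EGF for 10 min. Lysed on ice 15 min in Tris-HCl pH 7.5/NaCl/NP-40/EDTA buffer with protease inhibitors, cleared at 14000g for 30 min at 4 °C. Equal extract amounts run on SDS-PAGE and blotted to PVDF. Probed for phospho-EGFR, phospho-ERK and phospho-JNK, then reprobed for total ERK and JNK.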
A general note: A western blot detects proteins with antibodies after separation by electrophoresis.

For assay [6] the target is unchanged. As to the kind of experiment: Inhibition of EGFR-induced ERK phosphorylation in human HeLa cells preincubated for 30 mins prior to EGF stimulation by Western blotting. The assay is classed as cell-based. The method, boiled down: as §2
Assay [7] deals with HeLa. As to the kind of experiment: Effect on total ERK2 level in human HeLa cells preincubated for 30 mins prior to EGF stimulation by Western blotting. Type of assay: functional, cell-based. The method, boiled down: as §2
The subject of assay [8] is HeLa. As to the kind of experiment: Effect on total JNK1 level in human HeLa cells preincubated for 30 mins prior to EGF stimulation by Western blotting. The assay is classed as functional, cell-based. The method, boiled down:
as §2

Assay [9] deals with beta-catenin (Homo sapiens). As to the kind of experiment: Inhibition of beta-catenin activation in human SW480 cells by luciferase reporter gene assay.
The target in assay [10] is HIF-1alpha (Homo sapiens). As to the kind of experiment: Inhibition of HIF1alpha activation in human HeLa cells stimulated with deferoxamine by luciferase reporter gene assay.
Assay [11] concerns the target T1, Epidermal growth factor receptor. As to the kind of experiment: Inhibition of EGFR-induced JNK1 phosphorylation in human HeLa cells preincubated for 30 mins prior to EGF stimulation by Western blotting. The assay is classed as cell-based. The method, boiled down:
as §2

For assay [12] the target is unchanged. As to the kind of experiment: Inhibition of EGFR-induced ERK phosphorylation in human HeLa cells preincubated for 4 hrs prior to EGF stimulation by Western blotting. The assay is classed as cell-based. The method, boiled down:
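Cells preincubated 4 h with vehicle, AG1478 or compound before a 10 min EGF treatment. Lysates cleared at 14000g for 30 min at 4 °C, resolved by SDS-PAGE and blotted to PVDF. Probed for phospho-ERK and reprobed for total ERK.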

T1 sequence (P00533 whole entry): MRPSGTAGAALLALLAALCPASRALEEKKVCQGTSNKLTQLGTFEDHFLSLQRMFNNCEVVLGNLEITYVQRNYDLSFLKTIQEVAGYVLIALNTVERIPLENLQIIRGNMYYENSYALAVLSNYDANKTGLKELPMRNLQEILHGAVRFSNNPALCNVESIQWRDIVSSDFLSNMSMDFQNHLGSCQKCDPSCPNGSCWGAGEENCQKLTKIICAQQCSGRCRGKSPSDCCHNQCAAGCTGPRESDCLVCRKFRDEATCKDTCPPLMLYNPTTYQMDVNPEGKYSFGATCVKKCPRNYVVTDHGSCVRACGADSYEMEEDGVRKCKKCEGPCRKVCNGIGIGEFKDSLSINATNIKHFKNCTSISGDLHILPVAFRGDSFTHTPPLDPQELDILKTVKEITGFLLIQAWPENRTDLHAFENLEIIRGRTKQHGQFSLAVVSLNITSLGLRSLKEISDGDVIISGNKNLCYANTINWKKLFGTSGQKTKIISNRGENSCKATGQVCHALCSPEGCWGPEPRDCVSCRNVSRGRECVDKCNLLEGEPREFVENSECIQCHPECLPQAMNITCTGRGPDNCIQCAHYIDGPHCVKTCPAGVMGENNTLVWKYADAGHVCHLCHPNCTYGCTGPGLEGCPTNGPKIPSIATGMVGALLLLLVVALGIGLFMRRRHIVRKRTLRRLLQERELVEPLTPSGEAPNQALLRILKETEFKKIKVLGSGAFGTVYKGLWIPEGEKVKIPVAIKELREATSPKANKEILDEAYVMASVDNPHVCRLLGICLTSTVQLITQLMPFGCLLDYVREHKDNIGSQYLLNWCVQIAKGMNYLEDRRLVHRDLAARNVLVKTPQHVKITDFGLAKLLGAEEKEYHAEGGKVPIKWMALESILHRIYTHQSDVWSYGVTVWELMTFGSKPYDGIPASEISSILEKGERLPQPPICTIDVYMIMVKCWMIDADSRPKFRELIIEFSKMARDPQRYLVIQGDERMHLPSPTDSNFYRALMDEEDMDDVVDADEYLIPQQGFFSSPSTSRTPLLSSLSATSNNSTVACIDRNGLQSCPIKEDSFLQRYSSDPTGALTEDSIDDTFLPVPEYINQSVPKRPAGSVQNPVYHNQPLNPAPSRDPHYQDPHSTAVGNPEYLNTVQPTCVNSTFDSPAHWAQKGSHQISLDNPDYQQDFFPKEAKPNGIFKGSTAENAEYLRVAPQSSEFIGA

For the compound `C/C=C(\C)C(O[C@@H]1O[C@H](CO)[C@@H](O)[C@H](O)[C@H]1O)C(C)/C=C(C)/C=C/CC(C)/C=C/c1oc(OC)c(C)c(=O)c1C` (some centres not stated), the GI50 in [1] came out at 500 nM; in assay [3] it was 530 nM. For the same compound, the LC50 (concentration killing 50% of cells) in assay [1] was found to be 1010 nM. For the same compound, the TGI came out at 690 nM in assay [1] and 760 nM in assay [3]. Moreover, in [2], the LC50 was 240 nM. Also, the CC50 in assay [3] came to 1160 nM. Further, the figures for the 50% inhibitory concentration (IC50) in assay [4], in assay [9] and in assay [10] were 160 nM, 170 nM and 60 nM, respectively. Further, the inhibition entry in [5] and in [6] was “inactive” each time. Moreover, the outcome in assay [7] and in assay [8] was inactive.

In assay [1], `C/C=C(\C)C(O)C(C)/C=C(C)/C=C/CC(C)/C=C/c1oc(OC)c(CC)c(=O)c1C` (configuration not stated) displayed a GI50 greater than 22000 nM, an LC50 (concentration killing 50% of cells) greater than 22000 nM and a TGI greater than 22000 nM. Further, in assay [2], the GI50 worked out at 21500 nM, the LC50 was greater than 22000 nM and the TGI is greater than 22000 nM. Besides, in assay [3], the GI50 came to 18600 nM, the total growth inhibition concentration (TGI) was greater than 22000 nM and the CC50 was greater than 22000 nM. In assay [5], the inhibition entry was “inactive”. In addition, in [6], the inhibition result is “inactive”. Moreover, the inhibition result in [11] was “Active”. In addition, in [7], the result was inactive. For the same compound, in [8], the result was inactive.

In assay [1], `C/C=C(\C)C(O[C@@H]1O[C@H](CO)[C@@H](O)[C@H](O)[C@H]1O)C(C)/C=C(C)/C=C/CC(C)/C=C/c1oc(OC)c(CC)c(=O)c1C` (some centres not stated) had a GI50 of 240 nM, an LC50 (concentration killing 50% of cells) of 820 nM and a concentration for total growth inhibition (TGI) of 430 nM. In assay [2], growth was halved (GI50) at 380 nM, the LC50 amounted to 4680 nM and the TGI stood at 1230 nM. Further, in assay [3], the GI50 stood at 280 nM, the TGI was 520 nM and the CC50 stood at 1080 nM.

For `C/C=C(\C)[C@H](O)[C@H](C)/C=C(C)/C=C/CC(C)/C=C/c1oc(OC)c(C)c(=O)c1C` (some centres not stated), the GI50 is 10500 nM in [1], 10800 nM in assay [2] and 5000 nM in assay [3]. Besides, the LC50 (concentration killing 50% of cells) in assay [1] is greater than 22000 nM. Moreover, the TGI in assay [1] was greater than 22000 nM; in [2], 10800 nM; in assay [3], 13500 nM. Moreover, the LC50 in [2] amounted to 11500 nM. Also, the CC50 in assay [3] was greater than 22000 nM. Besides, the IC50 in [4] is less than 7 nM; in assay [9] it was 660 nM; in assay [10], 470 nM. Also, the inhibition result in assay [5] was “inactive”. Further, the inhibition result in [6] and in [12] was “Active” throughout. The result in [7] and in assay [8] was inactive.

On to `COc1cccc2c1C(=O)c1c(O)c3c(c(O)c1C2=O)C[C@@](O)(C(=O)CO)C[C@@H]3O[C@H]1C[C@H](N)[C@H](O)[C@H](C)O1` [DOXORUBICIN HYDROCHLORIDE], for which, in assay [1], the GI50 is 90 nM and the concentration for total growth inhibition (TGI) was 180 nM. In [2], growth was halved (GI50) at 150 nM and the TGI came out at 180 nM. In assay [3], growth was halved (GI50) at 60 nM, the TGI came out at 200 nM and the CC50 turned out to be 590 nM.

Turning to `COc1cc2ncnc(Nc3cccc(Cl)c3)c2cc1OC`, in assay [5], the inhibition result is “Active”.

By GI50 is commonly meant the concentration giving 50% growth inhibition. A word on the TGI: it is the concentration at which net growth stops. A lower TGI goes with greater sensitivity of the cells. In general, LC50 refers to the concentration lethal to half of the exposed cells or organisms. A lower LC50 goes with a more lethal substance. Broadly, the IC50 is the concentration that inhibits the measured activity by half.
